hIAP act: human IAP activators, primary screen, biochemical, luminescence, uHTS; AID 2524, 2010; Intestinal-type alkaline phosphatase (Homo sapiens), P09923; activation factor at 10 µM; 0.16% of 330,000 active; purified human IAP, CDP-Star luminescence, 30 min; hits give high values; 1 = vehicle-only enzyme, 0 = enzyme-free background;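 active = activation factor of the enzyme at least 2-fold when tested at 20 µM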
Target sequence (P09923 whole entry, looked up): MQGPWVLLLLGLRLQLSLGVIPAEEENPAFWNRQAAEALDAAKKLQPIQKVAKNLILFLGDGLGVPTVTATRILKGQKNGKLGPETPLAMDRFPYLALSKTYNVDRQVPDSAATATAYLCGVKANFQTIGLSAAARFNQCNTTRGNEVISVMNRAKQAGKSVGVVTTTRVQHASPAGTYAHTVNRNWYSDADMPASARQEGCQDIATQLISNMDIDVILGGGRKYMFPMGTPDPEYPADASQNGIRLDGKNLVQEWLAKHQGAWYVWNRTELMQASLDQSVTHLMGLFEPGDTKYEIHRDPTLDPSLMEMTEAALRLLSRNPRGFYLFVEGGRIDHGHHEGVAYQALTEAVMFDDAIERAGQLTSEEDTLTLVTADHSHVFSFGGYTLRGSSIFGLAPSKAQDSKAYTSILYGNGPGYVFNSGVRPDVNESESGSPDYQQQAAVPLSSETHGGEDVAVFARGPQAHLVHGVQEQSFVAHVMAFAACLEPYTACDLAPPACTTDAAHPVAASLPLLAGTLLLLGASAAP
bIAP inh: bovine intestinal alkaline phosphatase inhibitors, primary screen, selectivity assay for TNAP inhibitor project, biochemical, bovine IAP, CDP-star luminescence; purified bovine IAP, 30 min; inhibition, % at 20 µM; 190,000 tested, under 10 active; AID 1019, 2008;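 active = over 50% inhibition of intestinal alkaline phosphatase at 20 µM in the single-dose screen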
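Assay system – bovine IAP enzyme · Quantity – bovine IAP at 1/65,000,000 final dilution · Detection – CDP-star luminescence signal · Times – 30 min reaction at room temperature · Also added – CDP-star substrate at 30 µM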
bIAP act: bovine intestinal alkaline phosphatase activators, primary screen, biochemical, bovine IAP, CDP-star luminescence; alkaline phosphatase, intestinal [Bos taurus]; purified bovine IAP, 30 min; hits give high values; fold of DMSO-control signal, blank-subtracted; activation factor at 20 µM; 0.17% of 200,000 active;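 active = activation factor of 2 or more at 20 µM, a signal rise over negative controls twice the positive control's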
mIAP block: inhibitors of mouse IAP, primary screen, biochemical, luminescence, uHTS; intestinal alkaline phosphatase [Mus musculus]; purified mouse IAP, CDP-Star luminescence, 30 min; inhibition, % at 10 µM; 0.2% of 330,000 active;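 active = inhibition of at least 40% at 10 µM in the primary screen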;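 also: plate controls were DMSO with enzyme for no effect and no enzyme wells for full effect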
mIAP act: activators of mouse IAP, primary screen, biochemical, luminescence, uHTS; intestinal alkaline phosphatase [Mus musculus]; muIAP, CDP-Star luminescence, 30 min; hits give high values; 1 = vehicle-only enzyme signal, 0 = enzyme-free wells; activation factor at 10 µM; 0.24% of 330,000 active; AID 2805, 2010;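 active = activation factor of at least 2 at 20 µM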
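System: mouse IAP enzyme. Reagent: CDP-Star chemiluminescent phosphatase substrate. Benchmarks: DMSO wells, no-enzyme wells. Times: 30 min enzyme-substrate-compound incubation at room temperature. Detection: luminescence from enzymatic CDP-Star hydrolysis. Doses: test compounds delivered from DMSO solution.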
hIAP inh: human IAP inhibitors, primary screen, biochemical, luminescence, uHTS. Intestinal-type alkaline phosphatase (Homo sapiens), P09923. purified IAP, CDP-Star luminescence, 30 min. inhibition, % at 10 µM. 0.12% of 330,000 active;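 active = inhibition reaching a set limit with compound at 10 µM in the primary screen, cut at about 35% in these data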;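 also: plate controls were DMSO wells with enzyme for no effect and no-enzyme buffer wells for full effect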
mIAP inh confirm: inhibitors of mouse IAP, confirmation, biochemical, luminescence, single concentration | purified mouse IAP, CDP-Star luminescence, 30 min | inhibition, % at 10 µM | 4.7% of 11,000 active | shares compounds with mIAP block;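 active = inhibition of at least 40% at 10 µM in either of the two replicates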;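 also: plate controls were DMSO wells with enzyme for no effect and buffer wells lacking enzyme for full effect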
* hit, by the source's call; i = inactive; . = no result given. Most compounds without a hit are left out; they make up all but 0.77% or so of the library.

SMILES	hIAP act	bIAP inh	bIAP act	mIAP block	mIAP act	hIAP inh	mIAP inh confirm
CCn1nc(C)c(CN2CCCC(CO)(Cc3cccc(Cl)c3)C2)c1C (configuration not stated)	1.1	-6	1.1	-5	1.1	-5	.
O=C(Nc1nc(-c2ccco2)c(-c2ccco2)s1)c1c(F)cccc1Cl	0.84	.	.	70*	0.3	16	72*
COc1ccc(CNC(=O)COC(=O)c2ccc(F)c(S(=O)(=O)N3CCOCC3)c2)cc1	0.85	.	.	-14	1.1	15	.
Cc1oc(-c2cccs2)nc1CNC[C@H]1O[C@@H](n2cnc3c(N)ncnc32)[C@H](O)[C@@H]1O	0.82	.	.	4	0.96	18	.
O=C1C=C(O)c2c(O)cc(O)c(O)c2C1=O	0.83	.	.	69*	0.31	17	55*
O=C(/C=C/c1ccco1)NC(=S)Nc1ccccc1N1CCCC1	1	3	1	11	0.89	-2	.
COc1cc(C#N)c(NC(=O)CN2CCN(CCO)CC2)cc1OC	1	0	1	-13	1.1	-3	.
COc1cc(OC)c(NC(=O)CN(C)S(=O)(=O)c2ccc3[nH]c(=O)oc3c2)cc1Cl	1.2	.	.	64*	0.36	-21	86*
CC(C(=O)Nc1ccc(C(=O)O)c(O)c1)N1C(=O)/C(=C\c2ccco2)SC1=S (configuration not stated)	1.2	.	.	62*	0.38	-20	73*
CCC1=NN2C(=N)/C(=C\c3ccc(SCc4ccco4)o3)C(=O)N=C2S1	0.83	13	0.9	74*	0.26	17	72*
COc1ccc2[nH]c3c(c2c1)CCN1C(=O)C(CC(=O)NC/C=C(\C)CCC=C(C)C)C[C@H](C(=O)N(C(C)C)C(C)C)[C@@]31C (some centres not stated)	.	.	.	-116	2.2*	.	-100
C#CCOCCOCCOCCNc1nc(N2CCN(C(=O)CCCCCCCCCCNC(=O)[C@H]([C@@H](C)CC)n3cc(CCCCCN)nn3)CC2)nc(N2CCN(C(=O)CCCCCCCCCCNC(=O)[C@@H]([C@H](C)CC)n3cc(CCCCCN)nn3)CC2)n1	0.97	.	.	i	6.6*	3	i
Cc1cc(=O)n2[nH]cc(C(=O)O)c2n1	0.95	9	0.9	53*	0.47	5	58*
O=C1CC(=O)N(Cc2ccco2)C(=O)N1	1.1	-26	1.3	48*	0.52	-5	53*
Cc1nnc(SCC(=O)NC2CCCC(C)C2C)n1N (configuration not stated)	1.1	.	.	-13	1.1	-12	.
N#Cc1c(SCC(=O)Nc2nc3ccccc3s2)sc2c(O)cc(=O)[nH]c12	1.2	.	.	61*	0.39	-18	73*
C[C@H](NC(=O)c1[nH]cnc1C(=O)Nc1ccon1)c1ccccc1	1.8	.	.	15	0.85	-80	.
NC(=O)NC[C@@H]1CC[C@@H](Cc2ccc(-c3ccccc3)cc2)O1	.	.	.	-4	1	.	.
COc1ccc(NC(=O)N/C=C/c2ccc(Cl)cc2)cc1	1.1	-3	1	-9	1.1	-12	.
O=C(CCNS(=O)(=O)c1ccccc1)NNC(=O)c1csc(N2CCOCC2)n1	1.9	.	.	19	0.81	-91	.
CCc1ccc(C2=CSC3=NCCN23)cc1	1.3	.	.	4	0.96	-27	.
CSCCC(NC(=O)c1ccco1)C(=O)NC1CCCCCC1 (configuration not stated)	1.2	.	.	12	0.88	-15	.
COc1ccccc1N(CC(=O)Nc1ccc(Cc2ccncc2)cc1)S(=O)(=O)c1ccccc1	1.2	.	.	-22	1.2	-23	.
CC(=O)Oc1cc(O)c2c(=O)c(OC(C)=O)c(-c3ccc(OC(C)=O)c(OC(C)=O)c3)oc2c1	0.69	.	.	43*	0.57	31	45*
COc1ccc(NC(=O)Nc2ccc3c(c2)N(C)C(=O)CS3)cc1Cl	1.1	0	1	-88	1.9	-13	.
SMILES	hIAP act	bIAP inh	bIAP act	mIAP block	mIAP act	hIAP inh	mIAP inh confirm
COc1cccc(NC(=O)Nc2ccc(C)c(Cl)c2)c1	1.3	-2	1	-309	4.1*	-27	-117
O=C(NN1C(=O)/C(=C/c2cccc(O)c2)SC1=S)c1ccccc1O	1.6	.	.	38	0.62	-63	.
COc1cc(-c2nnc(SCc3cc(=O)oc4cc(O)c(O)cc34)o2)cc(OC)c1OC	0.89	6	0.9	69*	0.31	11	73*
CCC1CCC(NC(=O)Nc2cccc(OC)c2)CC1 (configuration not stated)	1.2	-14	1.1	-120	2.2*	-19	-137
O=C(N/N=C/c1ccco1)c1cccc(S(=O)(=O)Nc2ccccc2Cl)c1	0.9	27	0.7	54*	0.47	10	61*
Oc1cc(O)c2c(c1)O[C@H](c1ccc(O)c(O)c1)[C@H](O)C2	0.81	.	.	82*	0.18	19	62*
COc1ccc(CNS(=O)(=O)c2csc(C(N)=O)c2)cc1OC	1.1	.	.	1	0.99	-14	.
COCCN(C(=O)COC(=O)CCC1CCCC1)c1c(N)n(Cc2ccccc2)c(=O)[nH]c1=O	1	.	.	-4	1	-1	.
C#CCOCCOCCOCCNc1nc(N2CCN(C(=O)CCCCCCCCCCNC(=O)[C@@H](CCSC)n3cc(CCO)nn3)CC2)nc(N2CCN(C(=O)CCCCCCCCCCNC(=O)[C@H]([C@@H](C)CC)n3cc(CCCCN=C(N)N)nn3)CC2)n1	1.5	.	.	i	22*	-53	i
CCOC(=O)Cc1csc(NC(=O)CN2C(=O)c3ccccc3C2=O)n1	1	.	.	0	1	-2	.
CCOc1ccc(S(=O)(=O)Nc2ccc(O)c(Sc3ncn[nH]3)c2)cc1	1.1	-3	1	44*	0.56	-6	62*
COc1ccc(CNc2ccc(C)c(C)c2)cc1	1	8	0.9	-1	1	-4	.
COc1cc(NC(=O)NC2Cc3ccccc3C2)cc(OC)c1	1.3	.	.	-237	3.4*	-28	-169
C#CCOCCOCCOCCNc1nc(N2CCN(C(=O)CCCCCCCCCCNC(=O)[C@@H](CCSC)n3cc(CCO)nn3)CC2)nc(N2CCN(C(=O)CCCCCCCCCCNC(=O)[C@H]([C@@H](C)CC)n3cc(CCCCCN)nn3)CC2)n1	0.97	.	.	-250	3.5*	3	i
S=c1[nH]nc(-c2cc(-c3ccccc3)n[nH]2)n1/N=C/C=C/c1ccco1	1.2	.	.	48*	0.52	-19	47*

Source: PubChem BioAssay (Sanford-Burnham Center for Chemical Genomics)
